One test deals with MCF7. In words: Antiproliferative activity against human MCF7 cells assessed as growth inhibition after 48 hrs by SRB assay. The settings on record: MCF7, 48 h.
The subject of the next test is A549. Briefly: Antiproliferative activity against human A549 cells assessed as growth inhibition after 48 hrs by SRB assay. The note with it: A549, 48 h.
For test [1], the system named is DU-145. Briefly: Antiproliferative activity against human DU145 cells assessed as growth inhibition after 48 hrs by SRB assay. The note with it: DU-145, 48 h.
Test [2] concerns DU-145. In words: Cell cycle arrest in human DU145 cells assessed as cells accumulation at G2/M phase at 2 uM after 48 hrs by propidium iodide staining-based flow cytometric analysis (reference value: 6.81%). The class given is functional. On the technique in general: In flow cytometry, cells or beads pass a laser one at a time.
A further test concerns the target Tubulin (Homo sapiens) (UniProt P68371+Q9H4B7+P0DPH7+P68366+Q13509+Q71U36+P04350+Q3ZCM7+P07437+P68363+Q9BQE3+Q6PEY2+Q13885+Q9BVA1+Q9BUF5). In words: Displacement of colchicine from tubulin (unknown origin) at 5 to 25 uM after 60 mins by competitive binding assay. In kind it is protein-complex assay. The essentials:
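Compound (5, 10, 15, 20, 25 µM) was co-incubated with 4 µM colchicine and 3 µM tubulin in 30 mM Tris buffer for 60 min at 37 °C. Tubulin–colchicine fluorescence was read at ex 350 / em 435 nm. Buffer blank was subtracted and values were normalized to DMSO control (F/F0). Nocodazole or E7010 served as positive control and taxol as negative control.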

Test [3] relates to DU-145. In words: Induction of apoptosis in human DU145 cells assessed as mitochondrial membrane potential drop measured as viable cells at 2 uM after 48 hrs using JC-1 staining-based flow cytometry (reference value: 0%). The class given is functional.
In another test the target is Tubulin. In words: Inhibition of tubulin polymerization (unknown origin) after 1 hr by fluorescence analysis. In kind it is protein-complex assay, Homo sapiens. In short, it runs like this: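 Fluorescence-reporter tubulin polymerization kit. Tubulin (3 mg/mL) in PEM buffer with 1 mM GTP, with or without compound (3 µM, or 2.5–15 µM for IC50). Fluorescence (ex 360 / em 420 nm) was followed for 1 h at 37 °C. IC50 is the concentration giving 50% inhibition of assembly versus control. Data are mean ± SD of two experiments in triplicate, with E7010 as positive control.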

The subject of test [4] is DU-145. In words: Induction of apoptosis in human DU145 cells assessed as necrotic cells at 2 uM after 48 hrs by annexin V-FITC/propidium iodide staining-based flow cytometric analysis (reference value: 0.22%). The class given is functional.
In test [5] the test system is DU-145. In words: Cell cycle arrest in human DU145 cells assessed as cells accumulation at S phase at 2 uM after 48 hrs by propidium iodide staining-based flow cytometric analysis (reference value: 4.18%). In kind it is functional.
Test [6] deals with DU-145. In words: Cell cycle arrest in human DU145 cells assessed as cells accumulation at G0/G1 phase at 2 uM after 48 hrs by propidium iodide staining-based flow cytometric analysis (reference value: 84.75%). The class given is functional.
The test system of test [7] is DU-145. Briefly: Induction of apoptosis in human DU145 cells assessed as mitochondrial membrane potential drop measured as necrotic cells at 2 uM after 48 hrs using JC-1 staining-based flow cytometry (reference value: 0%). In kind it is functional.
The subject of test [8] is DU-145. In words: Induction of apoptosis in human DU145 cells assessed as mitochondrial membrane potential drop measured as late apoptotic cells at 2 uM after 48 hrs using JC-1 staining-based flow cytometry (reference value: 90.9%). In kind it is functional.
Test [9] has as its system DU-145. In words: Induction of apoptosis in human DU145 cells assessed as early apoptotic cells at 2 uM after 48 hrs by annexin V-FITC/propidium iodide staining-based flow cytometric analysis (reference value: 0.71%). In kind it is functional.
The test system of test [10] is DU-145. Briefly: Induction of apoptosis in human DU145 cells assessed as viable cells at 2 uM after 48 hrs by annexin V-FITC/propidium iodide staining-based flow cytometric analysis (reference value: 97.12%). In kind it is functional. The note with it: DU-145, 48 h, read-out: Activity.
For test [11], the system named is DU-145. In words: Cell cycle arrest in human DU145 cells assessed as cells accumulation at SubG1 phase at 2 uM after 48 hrs by propidium iodide staining-based flow cytometric analysis (reference value: 3.52%). The class given is functional.
Test [12] concerns DU-145. In words: Induction of apoptosis in human DU145 cells assessed as late apoptotic cells at 2 uM after 48 hrs by annexin V-FITC/propidium iodide staining-based flow cytometric analysis (reference value: 1.96%). In kind it is functional.
The subject of test [13] is DU-145. Briefly: Induction of apoptosis in human DU145 cells assessed as mitochondrial membrane potential drop measured as early apoptotic cells at 2 uM after 48 hrs using JC-1 staining-based flow cytometry (reference value: 9.1%). In kind it is functional.

Molecules are shown by their SMILES. The source made the active and inactive calls. The calls are words filed in the database; no cut-off is given here.

The GI50 is the concentration that inhibits growth by half. For the compound `COc1cc(Nc2ncccc2C(=O)Nc2cccnc2Nc2ccc(F)cc2)cc(OC)c1OC`, the 50% growth inhibitory concentration (GI50) in the test with MCF7 was greater than 100 µM; in the test with A549, greater than 100 µM; with DU-145 [1], 7 µM.

As usually defined, the IC50 is the concentration at which inhibition is half-maximal. For the compound `COc1ccc(S(=O)(=O)Nc2cccnc2Nc2ccc(O)cc2)cc1` [ABT-751], the Activity stood at 36.52% in the test with DU-145 [2]; 0% in the test with DU-145 [3]; 1.01% in the test with DU-145 [4]; 2.94% in the test with DU-145 [5]; 54.38% in the test with DU-145 [6]; 0% in the test on DU-145 [7]. For the same compound, the Activity in the test with DU-145 [8] came out at 81.9%; in the test with DU-145 [9], 3.93%; in the test with DU-145 [11], 4.11%; in the test on DU-145 [12], 17.72%; in the test with DU-145 [13], 18.1%. For the same compound, the inhibition result on Tubulin (Homo sapiens) was “Active”. This compound also had an IC50 against Tubulin of 2.4 µM. Also, the concentration for 50% growth inhibition (GI50) is 1.25 µM in the test on MCF7, 1.31 µM with A549 and 1.81 µM with DU-145 [1]. Further, the viability at 2 µM in the test with DU-145 [10] was determined as 77.3%.

Take `COc1cc(Nc2ncccc2C(=O)Nc2cccnc2Nc2ccc(Cl)cc2)cc(OC)c1OC`: the GI50 was greater than 100 µM in the test on MCF7, greater than 100 µM with A549 and 10.5 µM in the test with DU-145 [1].

`O=C(Nc1cccnc1Nc1ccccc1)c1cccnc1Nc1ccc(F)cc1`: the GI50 is greater than 100 µM in the test on MCF7, greater than 100 µM in the test with A549 and 7.7 µM in the test on DU-145 [1].

Take `O=C(Nc1cccnc1Nc1ccccc1)c1cccnc1Nc1cc(C(F)(F)F)cc(C(F)(F)F)c1`: the GI50 with MCF7 was found to be 5.4 µM; in the test with A549, 3.2 µM; in the test on DU-145 [1] it was 4.8 µM.

Regarding `COc1ccc(Nc2ncccc2NC(=O)c2cccnc2Nc2cc(C(F)(F)F)cc(C(F)(F)F)c2)cc1`, the results for the GI50 with MCF7, in the test on A549 and with DU-145 [1] were greater than 100 µM, greater than 100 µM and 9.8 µM, respectively.

Consider `O=C(Nc1cccnc1Nc1ccc(F)cc1)c1cccnc1Nc1ccc(F)cc1`, for which the GI50 in the test with MCF7 worked out at 16 µM; in the test on A549, 15.2 µM; with DU-145 [1], 8.4 µM.

In the case of `COc1ccc(Nc2ncccc2NC(=O)c2cccnc2Nc2ccc(OC)cc2)cc1`, the GI50 in the test on MCF7 was greater than 100 µM; with A549, greater than 100 µM; with DU-145 [1], 21.2 µM.

The values above are taken from ChEMBL document CHEMBL3351230, “Synthesis of 2-anilinopyridine dimers as microtubule targeting and apoptosis inducing agents” (Bioorg Med Chem, 2014).
